Source: ChEMBL document CHEMBL1124532, “Angiotensin converting enzyme inhibitors: spirapril and related compounds” (J Med Chem, 1989)

How the values were obtained:
[1] = target: T1, Angiotensin-converting enzyme (Homo sapiens, UniProt P12821); assay: (§1) Compound tested in vitro for inhibition of Angiotensin I converting enzyme
[2] = target: T2, Angiotensin-converting enzyme (Rattus norvegicus) (UniProt P47820); assay: Compound tested in vivo for inhibition of Angiotensin I converting enzyme in rat; assay type: organism-based
T2 sequence (whole entry): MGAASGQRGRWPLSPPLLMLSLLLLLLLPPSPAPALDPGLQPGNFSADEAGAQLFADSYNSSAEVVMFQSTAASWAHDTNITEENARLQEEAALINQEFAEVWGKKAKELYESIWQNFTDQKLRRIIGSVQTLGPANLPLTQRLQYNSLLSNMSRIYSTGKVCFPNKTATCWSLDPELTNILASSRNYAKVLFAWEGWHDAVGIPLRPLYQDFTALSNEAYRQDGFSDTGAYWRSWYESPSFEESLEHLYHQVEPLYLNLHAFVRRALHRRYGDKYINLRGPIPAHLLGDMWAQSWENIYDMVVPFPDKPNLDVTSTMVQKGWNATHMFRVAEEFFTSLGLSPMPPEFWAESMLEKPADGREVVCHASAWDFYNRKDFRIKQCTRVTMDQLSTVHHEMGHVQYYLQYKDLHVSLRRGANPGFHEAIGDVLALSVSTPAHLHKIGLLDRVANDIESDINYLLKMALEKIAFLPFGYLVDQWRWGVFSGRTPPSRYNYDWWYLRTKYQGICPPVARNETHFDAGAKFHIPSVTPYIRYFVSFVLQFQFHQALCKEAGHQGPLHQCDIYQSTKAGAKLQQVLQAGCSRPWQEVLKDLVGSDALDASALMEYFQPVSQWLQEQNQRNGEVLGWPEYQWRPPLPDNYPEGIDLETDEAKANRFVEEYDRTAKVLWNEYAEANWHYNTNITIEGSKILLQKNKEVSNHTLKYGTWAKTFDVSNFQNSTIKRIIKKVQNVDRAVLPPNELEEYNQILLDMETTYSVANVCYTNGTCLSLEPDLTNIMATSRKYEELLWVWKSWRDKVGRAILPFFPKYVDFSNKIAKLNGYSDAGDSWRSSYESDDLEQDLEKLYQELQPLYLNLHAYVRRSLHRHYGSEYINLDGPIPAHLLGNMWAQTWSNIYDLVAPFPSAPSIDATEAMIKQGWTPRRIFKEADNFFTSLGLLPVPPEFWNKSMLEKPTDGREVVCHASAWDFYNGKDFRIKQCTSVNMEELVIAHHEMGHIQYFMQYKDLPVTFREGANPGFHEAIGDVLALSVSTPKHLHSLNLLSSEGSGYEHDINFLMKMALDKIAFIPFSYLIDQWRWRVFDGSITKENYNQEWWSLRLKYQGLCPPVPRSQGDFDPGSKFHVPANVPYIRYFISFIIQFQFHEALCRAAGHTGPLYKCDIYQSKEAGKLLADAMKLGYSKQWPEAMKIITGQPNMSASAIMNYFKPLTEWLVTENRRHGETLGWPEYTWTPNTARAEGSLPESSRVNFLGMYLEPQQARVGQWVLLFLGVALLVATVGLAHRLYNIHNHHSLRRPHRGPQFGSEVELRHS
Summary of the method: (§2)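 Male Sprague-Dawley rats (280–365 g) anesthetized with inactin (100 mg/kg ip) or dial urethane, with carotid blood pressure recorded. AI 1 µg/kg iv was given before and 5 min after each cumulative iv drug dose (3, 10, 30 µg/kg; EtOH/saline, ≤12% EtOH). Percent of control pressor response was regressed on log dose to give ID50 per animal, then averaged.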

[3] = Compound tested in vitro for inhibition of Angiotensin I converting enzyme in rat
Summary of the method: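 Cushman–Cheung method using crude ACE enzyme preparations, with batches varying over the study period. IC50 was determined, and a reference ACE inhibitor was assayed concurrently in each run.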

[4] = target: T2, Angiotensin-converting enzyme (Rattus norvegicus); assay: Compound tested in vivo for inhibition of angiotensin converting enzyme in rat; assay type: organism-based; summary of the method: as §2
Canis familiaris = organism: Canis familiaris; assay: Compound was tested for its efficacy in dog; assay type: functional, Canis lupus familiaris
[5] = target: T3, Angiotensin-converting enzyme (Rattus norvegicus, UniProt P47820); assay: as §1
T3 sequence (P47820 whole entry): T2 sequence (whole entry)
Summary of the method: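 In vitro ACE inhibition by the Cushman–Cheung procedure using crude enzyme preparations whose batches varied over time. IC50 determined with a reference inhibitor run concurrently.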

[6] = target: T1, Angiotensin-converting enzyme; assay: Compound was tested for inhibitory activity against angiotensin converting enzyme when administered intravenously to anesthetized dogs; settings: Canis lupus familiaris; target entry is the homologue from another species

T1 sequence (P12821 whole entry): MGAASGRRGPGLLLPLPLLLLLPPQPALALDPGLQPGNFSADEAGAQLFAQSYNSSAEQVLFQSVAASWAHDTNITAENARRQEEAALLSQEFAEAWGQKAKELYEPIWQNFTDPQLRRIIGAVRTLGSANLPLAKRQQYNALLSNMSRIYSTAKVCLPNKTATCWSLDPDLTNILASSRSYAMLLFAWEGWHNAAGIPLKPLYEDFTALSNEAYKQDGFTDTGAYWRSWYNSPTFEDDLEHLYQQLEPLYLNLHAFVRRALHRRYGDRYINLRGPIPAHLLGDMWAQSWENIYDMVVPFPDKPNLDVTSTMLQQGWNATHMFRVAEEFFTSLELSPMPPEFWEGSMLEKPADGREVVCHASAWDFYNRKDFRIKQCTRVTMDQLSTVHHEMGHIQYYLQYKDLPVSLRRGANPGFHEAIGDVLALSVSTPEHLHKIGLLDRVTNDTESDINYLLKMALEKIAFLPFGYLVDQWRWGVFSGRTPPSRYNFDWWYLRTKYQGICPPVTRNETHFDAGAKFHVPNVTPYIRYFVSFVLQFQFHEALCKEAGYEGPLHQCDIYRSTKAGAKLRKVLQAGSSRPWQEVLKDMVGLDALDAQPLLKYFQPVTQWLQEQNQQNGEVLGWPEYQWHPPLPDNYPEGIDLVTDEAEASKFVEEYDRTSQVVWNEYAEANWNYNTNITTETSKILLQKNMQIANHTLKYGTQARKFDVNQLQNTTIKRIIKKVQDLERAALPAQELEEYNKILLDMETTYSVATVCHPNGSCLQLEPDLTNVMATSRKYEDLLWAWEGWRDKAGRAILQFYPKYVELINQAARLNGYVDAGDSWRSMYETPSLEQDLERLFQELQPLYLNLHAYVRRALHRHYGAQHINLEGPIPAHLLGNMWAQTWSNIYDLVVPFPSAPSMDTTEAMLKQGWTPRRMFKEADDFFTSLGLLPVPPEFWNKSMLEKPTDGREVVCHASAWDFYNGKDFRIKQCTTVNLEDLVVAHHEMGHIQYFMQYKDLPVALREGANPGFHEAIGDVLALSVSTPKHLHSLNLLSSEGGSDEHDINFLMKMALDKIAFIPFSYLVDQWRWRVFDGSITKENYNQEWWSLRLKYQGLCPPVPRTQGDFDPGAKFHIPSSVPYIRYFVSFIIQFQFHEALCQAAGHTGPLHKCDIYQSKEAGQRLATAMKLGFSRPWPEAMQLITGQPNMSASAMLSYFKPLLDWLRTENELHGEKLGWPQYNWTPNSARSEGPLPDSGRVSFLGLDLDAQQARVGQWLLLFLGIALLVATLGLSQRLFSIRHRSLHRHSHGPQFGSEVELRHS

SMILES: CCOC(=O)[C@H](CCc1ccccc1)N[C@@H](CCCCN)C(=O)N1CC2(C[C@H]1C(=O)O)SCCS2
- IC50 [1]: 200 nM
- ID50 [2]: 0.01 mg/kg

SMILES: NCCCC[C@H](N[C@@H](CCc1ccccc1)C(=O)O)C(=O)N1CCC[C@H]1C(=O)O [LISINOPRIL ANHYDROUS]
- IC50 [3]: 1.2 nM

SMILES: CCOC(=O)[C@H](CCc1ccccc1)NCC(=O)N1CC2(C[C@H]1C(=O)O)SCCS2
- ID50 [2]: 0.221 mg/kg

SMILES: CCOC(=O)C(CCc1ccccc1)N[C@@H](C)C(=O)N1CC2(C[C@H]1C(=O)O)SCCS2 (stereo partly drawn)
- IC50 [3]: 92 nM

SMILES: CCOC(=O)[C@H](CCc1ccccc1)N[C@@H](C)C(=O)N1CCC[C@H]1C(=O)O
- ID50 [4]: 0.057 mg/kg

SMILES: CCOC(=O)[C@H](CCc1ccccc1)N[C@@H](C)C(=O)N1CC2(C[C@H]1C(=O)O)SCCS2
- Efficacy (Canis familiaris): 0.3 mg/kg
- IC50 [5]: 67 nM
- ID50 [6]: 0.3 mg/kg
- ID50 [4]: 0.016 mg/kg

SMILES: C[C@H](N[C@@H](CCc1ccccc1)C(=O)O)C(=O)N1CCC[C@H]1C(=O)O
- ID50 [2]: 0.015 mg/kg

SMILES: NCCCC[C@H](N[C@@H](CCc1ccccc1)C(=O)O)C(=O)N1CC2(C[C@H]1C(=O)O)SCCS2
- IC50 [1]: 0.5 nM
- ID50 [2]: 0.01 mg/kg
